From ChEMBL document CHEMBL1121660, “Haloacetamido analogues of 2-amino-2-deoxy-D-mannose. Syntheses and effects on tumor-bearing mice” (J Med Chem, 1981)

How the values were obtained:
L1210 [1] = test: Percent of control (thymidine incorporation in vitro) at 2.5 mM in L1210 leukemia cells in vitro of B6D2F1 mice; type: functional, Mus musculus
Mus musculus [2] = test: In vivo chemotherapy of Ehrlich tumor in B6D2F1 mice at a dose of 0.42 (mmol/kg)/day was expressed as number of survivors on 60-day/number of treated;0/8; type: functional
Mus musculus [3] = test: In vivo chemotherapy of Ehrlich tumor in B6D2F1 mice at a dose of 0.42 (mmol/kg)/day expressed as number days after tumor challenge; type: functional
Mus musculus [4] = test: In vivo chemotherapy of Ehrlich tumor in B6D2F1 mice at a dose of 0.71 (mmol/kg)/day was expressed as number of survivors on 60-day/number of treated; 4/8; type: functional
[5] = Compound was tested for lethal dose administered in single dose intraperitoneally that killed 50% of the animals; type: ADME, organism-based; settings: mouse, in vivo, ip
Mus musculus [6] = test: In vivo chemotherapy of Ehrlich tumor in B6D2F1 mice at a dose of 0.71 (mmol/kg)/day was expressed as number of survivors on 60-day/number of treated; 8/8; type: functional
Mus musculus [7] = test: In vivo chemotherapy of Ehrlich tumor in B6D2F1 mice at a dose of 0.71 (mmol/kg)/day was expressed as number of survivors on 60-day/number of treated; 1/8; type: functional
Mus musculus [8] = test: In vivo chemotherapy of Ehrlich tumor in B6D2F1 mice at a dose of 0.35 (mmol/kg)/day expressed as number days after tumor challenge; type: functional
L1210 [9] = test: Compound was tested for concentration that inhibited thymidine incorporation in vitro by 50%; type: functional, cell-based, Mus musculus
Method in brief: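 Ascites L1210 cells from DBA/2 passage hosts (harvested 5 days after ip implant of 10⁶ cells), washed in 0.85% NaCl and suspended at 2 × 10⁷/mL in RPMI-1640. Exposed 1 h at 37 °C in RPMI-1640 with 10% FBS; tetra-O-acetates added from ethanol solution, free sugars dissolved directly in medium. Cells washed and plated, then pulsed with [³H]thymidine (1.0 μCi/well) for 15 h. TCA-washed cells counted by scintillation. Ethanol-matched controls. IC50 reported as mean ± SE (≥3 determinations) or range (2).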

Mus musculus [10] = test: In vivo chemotherapy of Ehrlich tumor in B6D2F1 mice at a dose of 0.12 (mmol/kg)/day expressed as number days after tumor challenge; type: functional
Mus musculus [11] = test: In vivo chemotherapy of Ehrlich tumor in B6D2F1 mice at a dose of 0.42 (mmol/kg)/day was expressed as number of survivors on 60-day/number of treated; 0/5; type: functional
Mus musculus [12] = test: In vivo chemotherapy of Ehrlich tumor in B6D2F1 mice at a dose of 3.7 (mmol/kg)/day expressed as number days after tumor challenge; type: functional
Mus musculus [13] = test: In vivo chemotherapy of Ehrlich tumor in B6D2F1 mice at a dose of 3.7 (mmol/kg)/day was expressed as number of survivors on 60-day/number of treated; 1/5; type: functional
Mus musculus [14] = test: In vivo chemotherapy of Ehrlich tumor in B6D2F1 mice at a dose of 3.2 (mmol/kg)/day expressed as number days after tumor challenge; type: functional
Mus musculus [15] = test: In vivo chemotherapy of Ehrlich tumor in B6D2F1 mice at a dose of 2.5 (mmol/kg)/day was expressed as number of survivors on 60-day/number of treated; 5/8; type: functional
Mus musculus [16] = test: In vivo chemotherapy of Ehrlich tumor in B6D2F1 mice at a dose of 3.2 (mmol/kg)/day was expressed as number of survivors on 60-day/number of treated;2/4; type: functional
Mus musculus [17] = test: In vivo chemotherapy of Ehrlich tumor in B6D2F1 mice at a dose of 2.5 (mmol/kg)/day was expressed as number of survivors on 60-day/number of treated; 3/8; type: functional
Mus musculus [18] = test: In vivo chemotherapy of Ehrlich tumor in B6D2F1 mice at a dose of 0.19 (mmol/kg)/day was expressed as number of survivors on 60-day/number of treated; 1/8; type: functional
Mus musculus [19] = test: In vivo chemotherapy of Ehrlich tumor in B6D2F1 mice at a dose of 0.22 (mmol/kg)/day expressed as number days after tumor challenge; type: functional
Mus musculus [20] = test: In vivo chemotherapy of Ehrlich tumor in B6D2F1 mice at a dose of 0.19 (mmol/kg)/day expressed as 60-day survivors (number of survivors/number of treated); 1/8; type: functional
Mus musculus [21] = test: In vivo chemotherapy of Ehrlich tumor in B6D2F1 mice at a dose of 0.13 (mmol/kg)/day was expressed as number of survivors on 60-day/number of treated; 3/8; type: functional
Mus musculus [22] = test: In vivo chemotherapy of Ehrlich tumor in B6D2F1 mice at a dose of 0.13 (mmol/kg)/day expressed as number days after tumor challenge; type: functional
Mus musculus [23] = test: In vivo chemotherapy of Ehrlich tumor in B6D2F1 mice at a dose of […] (mmol/kg)/day expressed as number days after tumor challenge; type: functional
Mus musculus [24] = test: In vivo chemotherapy of Ehrlich tumor in B6D2F1 mice at a dose of 0.22 (mmol/kg)/day was expressed as number of survivors on 60-day/number of treated; 4/4

**Q.** Which “Thymidine incorporation (% of control)” value (L1210 [1]) does the source give for `O=C(CCl)NC1C(O)OC(CO)C(O)C1O` (stereo in doubt; form 3) here?
**A.** The value was 97%.

**Q.** What does the source list for `O=C(CF)NC1C(O)OC(CO)C(O)C1O` (stereo in doubt; form 1)?
**A.** Survivors (Mus musculus [2]): 0; Thymidine incorporation (% of control) (L1210 [1]): 93%; Days (Mus musculus [3]): 2

**Q.** Which Survivors (Mus musculus [4]) does the source give for `CC(=O)OCC1OC(OC(C)=O)C(NC(=O)CCl)C(OC(C)=O)C1OC(C)=O` (stereo in doubt; form 3) here?
**A.** The Survivors was 4.

**Q.** And the LD50 [5]?
**A.** Its LD50 is 1600 µmol/kg.

**Q.** What about the Survivors (Mus musculus [6]) of the same compound?
**A.** Its Survivors is 8.

**Q.** What about the Survivors (Mus musculus [7]) of the same compound?
**A.** Its Survivors is 1.

**Q.** And the Days (Mus musculus [8])?
**A.** The Days was 3.

**Q.** And the IC50 (L1210 [9]; l1210)?
**A.** Its IC50 is 143 µM.

**Q.** Which results are given for `CC(=O)OCC1OC(OC(C)=O)C(NC(=O)CF)C(OC(C)=O)C1OC(C)=O` (stereo in doubt; form 3)?
**A.** Days (Mus musculus [10]): 1; Survivors (Mus musculus [11]): 0

**Q.** Which Days (Mus musculus [12]) does the source give for `O=C(CCl)NC1C(O)OC(CO)C(O)C1O` (stereo in doubt; form 2) here?
**A.** The Days was 4.

**Q.** What about the Survivors (Mus musculus [13]) of the same compound?
**A.** Its Survivors is 1.

**Q.** With `O=C(CBr)NC1C(O)OC(CO)C(O)C1O` (stereo in doubt; form 3) as the compound, how does the “Thymidine incorporation (% of control)” value (L1210 [1]) read?
**A.** The value was 95%.

**Q.** For `CC(=O)OCC1OC(OC(C)=O)C(NC(=O)CCl)C(OC(C)=O)C1OC(C)=O` (stereo in doubt; form 1), which IC50 (L1210 [9]; l1210) is on record?
**A.** Its IC50 is 220 µM.

**Q.** Which IC50 (L1210 [9]; l1210) does the source give for `CC(=O)OCC1OC(OC(C)=O)C(NC(=O)CBr)C(OC(C)=O)C1OC(C)=O` (stereo in doubt; form 2) here?
**A.** Its IC50 is 6.5 µM.

**Q.** Which LD50 [5] does the source give for `O=C(CBr)NC1C(O)OC(CO)C(O)C1O` (stereo in doubt; form 1) here?
**A.** The LD50 was > 3200 µmol/kg.

**Q.** And the Days (Mus musculus [14])?
**A.** The Days was 4.

**Q.** What about the “Thymidine incorporation (% of control)” value (L1210 [1]) of the same compound?
**A.** The value was 79%.

**Q.** And the Survivors (Mus musculus [15])?
**A.** The Survivors was 5.

**Q.** And the Survivors (Mus musculus [16])?
**A.** The Survivors was 2.

**Q.** And the Survivors (Mus musculus [17])?
**A.** The Survivors was 3.

**Q.** With `CC(=O)OCC1OC(OC(C)=O)C(NC(=O)CBr)C(OC(C)=O)C1OC(C)=O` (stereo in doubt; form 1) as the compound, how does the LD50 [5] read?
**A.** The LD50 was 240 µmol/kg.

**Q.** Which “Thymidine incorporation (% of control)” value (L1210 [1]) does the source give for `O=C(CCl)NC1C(O)OC(CO)C(O)C1O` (stereo in doubt; form 1) here?
**A.** The value was 51%.

**Q.** What does the source list for `CC(=O)OCC1OC(OC(C)=O)C(NC(=O)CBr)C(OC(C)=O)C1OC(C)=O` (stereo in doubt; form 3)?
**A.** Survivors (Mus musculus [18]): 1; Days (Mus musculus [19]): 1; Survivors (Mus musculus [20]): 1; Survivors (Mus musculus [21]): 3; Days (Mus musculus [22]): 1; Days (Mus musculus [23]): 3; Survivors (Mus musculus [24]): 4; IC50 (L1210 [9]; Mus musculus, L1210): 9.4 µM

**Q.** Which IC50 (L1210 [9]; l1210) does the source give for `CC(=O)OCC1OC(OC(C)=O)C(NC(=O)CCl)C(OC(C)=O)C1OC(C)=O` (stereo in doubt; form 2) here?
**A.** Its IC50 is 425 µM.

**Q.** Which “Thymidine incorporation (% of control)” value (L1210 [1]) does the source give for `O=C(CBr)NC1C(O)OC(CO)C(O)C1O` (stereo in doubt; form 2) here?
**A.** The value was 68%.

**Q.** With `CC(=O)OCC1OC(OC(C)=O)C(NC(=O)CF)C(OC(C)=O)C1OC(C)=O` (stereo in doubt; form 2) as the compound, how does the IC50 (L1210 [9]; Mus musculus, L1210) read?
**A.** The IC50 was > 1000 µM.
